Experimental data published in ChEMBL document CHEMBL1124808, “The synthesis and antiallergy activity of 1-(aryloxy)-4-(4-arylpiperazinyl)-2-butanol derivatives” (1990).

Tests used:
Assay type in all cases: functional
Rattus norvegicus [1] = assay: Percent change in volume of foot edema of test compound to that of positive control was determined at a dose of 3.16 mg/kg in rat; -52/-79
Rattus norvegicus [2] = assay: Percent change in volume of foot edema of test compound to that of positive control was determined at a dose of 31.6 mg/kg in rat; -90/-79
Cavia porcellus = species on record: Cavia porcellus; assay: Dose that protects 50% of guinea pig from collapse was determined in guinea pig anaphylaxis assay; conditions: read-out: PD50
Summary of the method: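 Guinea pigs dosed by gavage (10 mL/kg) with compound in 0.5% Tween 80/water; reference theophylline 100 mg/kg po. At 1–24 h, exposed in chamber to aerosolized 1% (w/v) egg albumin at 10 L air/min for up to 5 min; protected if no collapse within 5 min. PD50 by Litchfield and Wilcoxon.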

Rattus norvegicus [3] = assay: Percent change in volume of foot edema of test compound to that of positive control was determined at a dose of 10 mg/kg in rat; -67/-72
Rattus norvegicus [4] = assay: Percent change in volume of foot edema of test compound to that of positive control was determined at a dose of 31.6 mg/kg in rat; -40/-81
Rattus norvegicus [5] = assay: Percent change in volume of foot edema of test compound to that of positive control was determined at a dose of 31.6 mg/kg in rat; -54/-67
Rattus norvegicus [6] = assay: Percent change in volume of foot edema of test compound to that of positive control was determined at a dose of 10 mg/kg in rat; -5/-59
Rattus norvegicus [7] = assay: Percent change in volume of foot edema of test compound to that of positive control was determined at a dose of 10 mg/kg in rat; -41/-59
Rattus norvegicus [8] = assay: Percent change in volume of foot edema of test compound to that of positive control was determined at a dose of 31.6 mg/kg in rat; -74/-67
Rattus norvegicus [9] = assay: Percent change in volume of foot edema of test compound to that of positive control was determined at a dose of 10 mg/kg in rat; -11/-65
Rattus norvegicus [10] = assay: Percent change in volume of foot edema of test compound to that of positive control was determined at a dose of 31.6 mg/kg in rat; -66/-66
Rattus norvegicus [11] = assay: Percent change in volume of foot edema of test compound to that of positive control was determined at a dose of 31.6 mg/kg in rat; 39/-78
Rattus norvegicus [12] = assay: Percent change in volume of foot edema of test compound to that of positive control was determined at a dose of 31.6 mg/kg in rat; -85/-78
Rattus norvegicus [13] = assay: Percent change in volume of foot edema of test compound to that of positive control was determined at a dose of 10 mg/kg in rat; +22/-73
Rattus norvegicus [14] = assay: Percent change in volume of foot edema of test compound to that of positive control was determined at a dose of 10 mg/kg in rat; +14/-44
Rattus norvegicus [15] = assay: Percent change in volume of foot edema of test compound to that of positive control was determined at a dose of 31.6 mg/kg in rat; -48/-84
Rattus norvegicus [16] = assay: Percent change in volume of foot edema of test compound to that of positive control was determined at a dose of 31.6 mg/kg in rat; -83/-69
Rattus norvegicus [17] = assay: Percent change in volume of foot edema of test compound to that of positive control was determined at a dose of 10 mg/kg in rat; -53/-76
Rattus norvegicus [18] = assay: Percent change in volume of foot edema of test compound to that of positive control was determined at a dose of 3.16 mg/kg in rat; -50/-84
Rattus norvegicus [19] = assay: Percent change in volume of foot edema of test compound to that of positive control was determined at a dose of 31.6 mg/kg in rat; -75/-83
Rattus norvegicus [20] = assay: Oral Antiallergic activity in the passive foot anaphylaxis (PFA) assay of various amines at the dose of 3.16 mg/kg; -38/-78
Rattus norvegicus [21] = assay: Percent change in volume of foot edema of test compound to that of positive control was determined at a dose of 10 mg/kg in rat; -61/-88
Rattus norvegicus [22] = assay: Percent change in volume of foot edema of test compound to that of positive control was determined at a dose of 10 mg/kg in rat; -39/-78
Rattus norvegicus [23] = assay: Percent change in volume of foot edema of test compound to that of positive control was determined at a dose of 31.6 mg/kg in rat; -70/-84
Rattus norvegicus [24] = assay: Percent change in volume of foot edema of test compound to that of positive control was determined at a dose of 10 mg/kg in rat; -48/-68
Rattus norvegicus [25] = assay: Percent change in volume of foot edema of test compound to that of positive control was determined at a dose of 3.16 mg/kg in rat; -13/-68
Rattus norvegicus [26] = assay: Percent change in volume of foot edema of test compound to that of positive control was determined at a dose of 31.6 mg/kg in rat; -78/-78
Rattus norvegicus [27] = assay: Percent change in volume of foot edema of test compound to that of positive control was determined at a dose of 31.6 mg/kg in rat; -26/-81
Rattus norvegicus [28] = assay: Percent change in volume of foot edema of test compound to that of positive control was determined at a dose of 31.6 mg/kg in rat; -49/-44
Rattus norvegicus [29] = assay: Percent change in volume of foot edema of test compound to that of positive control was determined at a dose of 10 mg/kg in rat; -25/-44

With `Cl.Cl.OC(CCN1CCN(c2ccccn2)CC1)COc1ccc(F)cc1` (configuration not stated) as the compound, how does the PFA (Rattus norvegicus [1]) read?
Its PFA is -52.

What about the PFA (Rattus norvegicus [2]) of the same compound?
Its PFA is -90.

And the ED50 (Cavia porcellus)?
The ED50 was 13.9 mg/kg.

And the PFA (Rattus norvegicus [3])?
Its PFA is -67.

`c1ccc(OCCN2CCN(c3ccccc3)CC2)cc1` was tested. Which PFA (Rattus norvegicus [4]) did it give?
The PFA was -40.

For `Cl.Cl.OC(CCN1CCN(c2ccc(Cl)cc2)CC1)COc1ccc(Cl)cc1` (configuration not stated), which PFA (Rattus norvegicus [5]) is on record?
The PFA was -54.

And the PFA (Rattus norvegicus [6])?
Its PFA is -5.

`Cc1cc(OCC(O)CCN2CCN(c3ccc(F)cc3)CC2)ccc1Cl.Cl.Cl` (configuration not stated) was tested. Which PFA (Rattus norvegicus [7]) did it give?
The PFA was -41.

What about the PFA (Rattus norvegicus [8]) of the same compound?
The PFA was -74.

With `Cc1ccc(OCC(O)CCN2CCN(c3ccccc3)CC2)cc1` (configuration not stated) as the compound, how does the PFA (Rattus norvegicus [9]) read?
The PFA was -11.

What about the PFA (Rattus norvegicus [10]) of the same compound?
Its PFA is -66.

For `OC(CCN1CCN(c2cccc(C(F)(F)F)c2)CC1)COc1ccccc1` (configuration not stated), which PFA (Rattus norvegicus [11]) is on record?
Its PFA is 39.

With `OC(CCN1CCN(c2cccc(Cl)c2)CC1)COc1ccccc1` (configuration not stated) as the compound, how does the PFA (Rattus norvegicus [12]) read?
The PFA was -85.

What about the PFA (Rattus norvegicus [13]) of the same compound?
Its PFA is 22.

For `Cc1cc(C)cc(OCC(O)CCN2CCN(c3ccccc3)CC2)c1` (configuration not stated), which PFA (Rattus norvegicus [14]) is on record?
Its PFA is 14.

What about the PFA (Rattus norvegicus [15]) of the same compound?
Its PFA is -48.

With `OC(CCN1CCN(c2ccccc2)CC1)COc1ccc(Cl)cc1` (configuration not stated) as the compound, how does the ED50 (Cavia porcellus) read?
The ED50 was 6.69 mg/kg.

What about the PFA (Rattus norvegicus [16]) of the same compound?
Its PFA is -83.

And the PFA (Rattus norvegicus [17])?
Its PFA is -53.

What about the PFA (Rattus norvegicus [18]) of the same compound?
The PFA was -50.

For `CC(=O)c1ccc(N2CCN(CCC(O)COc3ccc(Cl)cc3)CC2)cc1` (configuration not stated), which PFA (Rattus norvegicus [19]) is on record?
The PFA was -75.

And the PFA (Rattus norvegicus [20])?
The PFA was -38.

And the PFA (Rattus norvegicus [21])?
Its PFA is -61.

For `O=C(O)/C=C\C(=O)O.O=C(O)/C=C\C(=O)O.OC(CCN1CCN(c2ccccn2)CC1)COc1ccccc1` (configuration not stated), which PFA (Rattus norvegicus [22]) is on record?
The PFA was -39.

And the PFA (Rattus norvegicus [23])?
Its PFA is -70.

Which PFA (Rattus norvegicus [24]) does the source give for `Cl.Cl.OC(CCN1CCN(c2ccccn2)CC1)COc1ccc(Cl)cc1` (configuration not stated) here?
Its PFA is -48.

What about the PFA (Rattus norvegicus [25]) of the same compound?
The PFA was -13.

And the PFA (Rattus norvegicus [26])?
Its PFA is -78.

What about the ED50 (Cavia porcellus) of the same compound?
The ED50 was 10.2 mg/kg.

How did the PFA (Rattus norvegicus [27]) turn out when `O=C(O)C(=O)O.OC(CCN1CCCCC1)COc1ccccc1` (configuration not stated) was run?
Its PFA is -26.

With `Cl.Cl.OC(CCN1CCN(c2ccccc2)CC1)COc1ccc(Cl)c(Cl)c1` (configuration not stated) as the compound, how does the PFA (Rattus norvegicus [28]) read?
Its PFA is -49.

And the PFA (Rattus norvegicus [29])?
Its PFA is -25.
